# High-throughput results: PubChem, several laboratories
# In the library only some 2.9% were active in any assay of this set; here they are far more common.
# AI-2 QS modul – Vibrio harveyi AI-2 quorum sensing modulation. Vibrio harveyi JMH597 AI-2 luminescence/OD600 ratio, 9 h; active compounds read low; strain lacks LuxN and CqsS sensors; 0 = neutral-control median. activity change, % at 7.5 µM. 300,000 compounds, 0.4% hits; in the data active means activity change below about -75%, passing the limit was not always enough; inconclusive means no clear call, values can overlap the other calls;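 further: luminescence divided by OD600 gain over 9 h not by final OD600 alone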
# RanGTP-Imp inh – inhibitors of RanGTP-importin-beta interaction, primary screen, biochemical, FRET, CFP-Ran, YFP-importin-beta, homogeneous. cell-free CFP-Ran/YFP-importin-beta FRET ratio. inhibition, % (concentration not given with the values). 300,000 compounds, 1.1% hits. AID 2216;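 active means more than half of the replicate wells show a fall in the fluorescence ratio signal beyond about 16%, limit read from the data, passing the limit was not always enough; inconclusive means exactly half of the replicate wells pass the set limit; inactive means fewer than half of replicates pass the limit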;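 further: 0% = DMSO wells and 100% = Ran loaded with GDP instead of GTP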
# Wee1 degr inh – blocks degradation of human Wee1 kinase; P30291; HeLa Luc-Wee1K328M stability, luciferase luminescence; 100% = proteasome inhibitor MG132 effect; reporter increase, % at 5 µM; 220,000 compounds, 1.2% hits; AID 1321;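 active means activation above the mean of all tested compounds plus 3 SD, set per screening run, cut at about 8.8% in these data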;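 further: cells exposed to compound for 20 h before luminescence read; 0% = DMSO alone and 100% = MG132 at 30 µM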
# Target sequence (P30291 whole entry K328M): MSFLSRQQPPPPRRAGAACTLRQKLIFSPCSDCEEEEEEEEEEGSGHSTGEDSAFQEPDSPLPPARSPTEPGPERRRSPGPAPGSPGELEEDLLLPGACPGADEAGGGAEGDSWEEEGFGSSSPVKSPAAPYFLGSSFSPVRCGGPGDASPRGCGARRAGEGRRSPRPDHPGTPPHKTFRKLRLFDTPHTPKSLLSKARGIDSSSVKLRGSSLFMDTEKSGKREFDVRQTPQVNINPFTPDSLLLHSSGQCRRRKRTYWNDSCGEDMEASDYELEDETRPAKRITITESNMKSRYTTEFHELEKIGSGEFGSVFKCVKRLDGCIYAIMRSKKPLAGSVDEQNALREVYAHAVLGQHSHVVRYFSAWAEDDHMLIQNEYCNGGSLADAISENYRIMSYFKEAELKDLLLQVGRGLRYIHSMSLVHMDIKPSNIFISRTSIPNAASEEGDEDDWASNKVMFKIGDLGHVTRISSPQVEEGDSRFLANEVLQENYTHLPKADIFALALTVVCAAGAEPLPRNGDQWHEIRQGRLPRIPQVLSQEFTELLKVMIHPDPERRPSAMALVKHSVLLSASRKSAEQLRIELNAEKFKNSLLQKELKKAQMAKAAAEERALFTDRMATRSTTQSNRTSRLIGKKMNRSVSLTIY
# Runt-CBFb FRET – blocks binding of human RUNX1 Runt domain to CBFb. Q01196+Q13951. Cerulean-Runt/Venus-CBFb FRET ratio 530/480, 1 h. inhibition, % at 20 µM. 220,000 compounds, 0.46% hits;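 active means inhibition over about 50% at 20 µM in the single-dose screen, limit read from the data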;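 further: 0% = DMSO wells and 100% = excess unlabeled CBFb competitor control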
#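 Assay system: Cerulean-Runt domain fusion protein, energy donor; Signal: fluorescence energy transfer, 422 nm excitation, 530/480 nm emission; Timing: 1 h compound exposure, room temperature; Control set: unlabeled CBFb; Medium: Tris buffer pH 7.5 with salts and BSA; Compound: single test concentration of 20 µM, 1% DMSO final; Probe or stimulus: Venus-CBFb 100 nM.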
# Runt-SMMHC FRET – Runt domain-CBFb-SMMHC interaction inhibition | Cerulean-Runt/Venus-CBFb-SMMHC FRET ratio 530/480, 1 h | 220,000 compounds, 0.74% hits | Q01196+Q13951 | inhibition, % at 20 µM;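 active means mean inhibition across duplicate retests at 20 µM reaching about 50%, limit read from the data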;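 further: 0% = DMSO wells and 100% = wells with excess untagged CBFb-SMMHC; inhibitors lower the FRET ratio by blocking Runt binding to CBFb-SMMHC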
# KLK7 zymogen act – proKLK7 (human) activation, primary screen. P49862. purified proKLK7, EDANS-DABCYL substrate fluorescence; 100% is mature enzyme control, 0% vehicle. activation, % at 7 µM. 370,000 compounds, 0.9% hits. AID 652039;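 active means activation above the mean of all tested compounds plus 3 SD, computed per campaign excluding outliers beyond control limits, cut at about 13% in these data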
# JMH597 growth – retest Vibrio harveyi JMH597 growth inhibition; 750 compounds, 1% hits; shares compounds with AI-2 QS modul; OD600 absorbance, 9 h; lacks LuxN and CqsS sensors; growth inhibition, % at 7.5 µM; AID 2726;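 active means every replicate shows growth inhibition above 50%; inconclusive means at least half, but not all, replicates pass that cutoff; inactive means fewer than half of replicates pass it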
# BB721 lum counter – retest counter-screen: luminescence loss in constitutive-on quorum sensing strain BB721; shares compounds with AI-2 QS modul; Vibrio harveyi BB721 luminescence, 9 h; inhibition, % at 7.5 µM; 750 compounds, 95% hits; AID 2727;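 active means inhibition above about 80% in every replicate, not just on average, limit read from the data; inconclusive means at least half of replicates past the limit, but not all; inactive means fewer than half of replicates past the limit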
# BB721 growth rt – retest: blocks Vibrio harveyi BB721 growth; shares compounds with AI-2 QS modul; OD600 absorbance, 9 h; growth inhibition, % at 7.5 µM; 750 compounds, 3% hits;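 active means every replicate shows growth inhibition above 50%; inconclusive means at least half but not all replicates above 50% inhibition; inactive means under half of replicates above 50% inhibition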
# AI-2 QS JMH597 – Vibrio harveyi AI-2 signaling luminescence modulation – JMH597 strain, confirmation | AID 2736 | 750 compounds, 97% hits | shares compounds with AI-2 QS modul | Vibrio harveyi JMH597 AI-2 quorum sensing luminescence, 9 h; luxN and CqsS knockout, AI-2 only | inhibition, % at 7.5 µM;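 active means every replicate shows more than 75% inhibition of signal versus neutral control wells; inconclusive means half to three quarters of replicates exceed 75% inhibition; inactive means fewer than half of replicates exceed 75% inhibition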
# Starred values were filed as active, the others as inactive; ? = inconclusive; . = no result shown.
SMILES,AI-2 QS modul,RanGTP-Imp inh,Wee1 degr inh,Runt-CBFb FRET,Runt-SMMHC FRET,KLK7 zymogen act,JMH597 growth,BB721 lum counter,BB721 growth rt,AI-2 QS JMH597
CC(C)c1ccc(/C=N/NC(=O)C2CCCC2)cc1,?,6,.,.,.,0,-1,91*,4,92*
CCC1(c2ccccc2)NC(=O)N(CC(=O)Nc2ccc(OC)nc2)C1=O (configuration not stated),-88*,2,.,.,.,1,2,90*,0,94*
CCOC(=O)N1C(=O)C[C@](Sc2ccc(OC)cc2)(C(=O)N2CCCC2)[C@H]1c1ccc(OC)cc1,.,.,.,.,.,1,.,.,.,.
CN(C)S(=O)(=O)c1ccc(NC(=O)COc2ncnc3c2cnn3-c2ccccc2)cc1,?,0,-3,0,-2,0,18,91*,16,95*
O=C(Nc1ccc(Nc2ccccc2)cc1)c1ccc(Cl)cc1[N+](=O)[O-],-86*,-3,.,.,.,0,52,?,21,91*
CC12CCC(=O)N1C(C(=O)Nc1cccc(F)c1)CS2 (configuration not stated),18,-3,.,.,.,0,.,.,.,.
CC(=O)c1c(C)cc(C)c(CSc2nnc(-c3ccco3)o2)c1C,-81*,0,0,-2,1,0,22,89*,16,91*
O=C(O)c1nn2c(C(F)(F)F)cc(-c3cccs3)nc2c1Cl,10,-4,-2,-6,-17,1,.,.,.,.
CC(C)(C)n1nnnc1C(c1cccc(C(F)(F)F)c1)N1CCC(O)CC1 (configuration not stated),1,1,-1,-3,-5,0,.,.,.,.
O=C(NCCOc1ccccc1)c1cccc(S(=O)(=O)NCc2ccccc2)c1,-97*,.,.,.,.,0,?,99*,9,99*
Clc1ccc(-c2ccc(C=Nc3ccc(N4CCOCC4)cc3)o2)c(Cl)c1,16,-1,-2,-1,-2,0,.,.,.,.
COc1ccc(/C=N/NC(=O)Cn2cnc3ccccc3c2=O)cc1OC,-91*,-1,3,0,1,0,-6,97*,-12,98*
Cc1cc(N2CCN(c3ccccc3)CC2)n2ncnc2n1,15,3,-1,0,4,1,.,.,.,.
O=S(=O)(c1ccc(Br)s1)n1cccn1,-91*,?,-2,-1,-37,0,18,98*,-30,100*
CC(=O)NNc1nc(-c2ccccc2)c2cc(Br)ccc2n1,19,4,0,-1,-1,0,.,.,.,.
O=C(CNC(=O)c1cccc(Br)c1)N/N=C/c1cccs1,-83*,-2,.,.,.,0,-30,91*,-18,91*
Cc1ccc(CN(C)C(=O)c2cc(COc3cccc(C(F)(F)F)c3)on2)o1,-81*,2,.,.,.,0,65*,95*,87*,96*
Cc1c(O)ccc(C(=O)COc2ccccc2F)c1O,?,-3,2,-2,0,-1,29,89*,25,93*
O=C(COC(=O)c1cc(=O)[nH]c2ccccc12)Nc1ccccc1F,.,.,.,.,.,-33,.,.,.,.
COc1ccc(CNC(=O)c2csc(Cc3ccc(OC)cc3)n2)cc1,7,3,-1,-4,-1,0,.,.,.,.
CCC1=NN(C(=O)Cc2ccc(OC)c(OC)c2)C(O)(C(F)(F)F)C1 (configuration not stated),16,5,0,-2,0,0,.,.,.,.
COC(=O)c1ccc(C)c(NC(=O)Cn2cnc3ccccc3c2=O)c1,-86*,-4,-2,1,0,0,-16,94*,-18,96*
O=C(O)c1ccc2c(c1)CCC2,24,-2,3,0,1,0,.,.,.,.
O=C1C(=Cc2cccc(F)c2)Cc2ccccc21,.,.,.,.,.,0,.,.,.,.
O=C(CSc1nnc(NCc2ccccc2)s1)NC1CCS(=O)(=O)C1 (configuration not stated),4,3,-2,0,-2,0,.,.,.,.
SMILES,AI-2 QS modul,RanGTP-Imp inh,Wee1 degr inh,Runt-CBFb FRET,Runt-SMMHC FRET,KLK7 zymogen act,JMH597 growth,BB721 lum counter,BB721 growth rt,AI-2 QS JMH597
c1ccc(CC2CCN(C3=Nc4cccc5cccc3c45)CC2)cc1,24,2,0,-8,-29,.,.,.,.,.
CSc1ccc(S(=O)(=O)N2CCC(C(=O)NCc3ccco3)CC2)cc1,-90*,3,.,.,.,0,30,75,-19,100*
Cc1cccc(-c2nnc(SCc3ccccc3)o2)c1,-89*,-2,-1,-2,1,0,43,96*,?,97*
CCCn1nnc(NC(=S)NC(=O)/C=C/c2ccco2)n1,8,0,-2,10,0,0,.,.,.,.
CCCC(=O)NC(=S)Nc1ccccc1F,-85*,8,-1,-2,-4,0,21,92*,24,87*
Cc1cc2c(c(=O)o1)[C@@]1(C(=O)N(C)c3c(Br)cccc31)C1=C(CCCC1=O)O2,.,.,.,.,.,0,.,.,.,.
COc1ccc(CNc2ccc(C(=O)O)cc2)cc1,-95*,-1,0,-2,-3,0,18,99*,-3,99*
CC(=O)c1cccc(NC(=S)NCc2ccccc2)c1,19,-3,.,.,.,0,.,.,.,.
CCc1c(C)c2ccc(OCC(=O)NCC3CCC(C(=O)O)CC3)c(C)c2oc1=O (configuration not stated),12,0,.,.,.,0,.,.,.,.
O=S1(=O)c2ccc(N3CCSCC3)cc2Oc2ccccc2CN1Cc1cn(Cc2ccc(Cl)cc2)nn1,.,.,.,.,.,0,.,.,.,.
CCc1ccc(-c2nc(-c3ccncc3)no2)cc1,.,.,6,-4,1,0,.,.,.,.
CC(CNC(=O)c1cc(COc2c(F)cccc2F)on1)Oc1cccnc1 (configuration not stated),-91*,1,.,.,.,0,25,94*,20,96*
COc1ccc(S(=O)(=O)Nc2ccc(Nc3ccccc3)cc2)cc1,-97*,1,.,.,.,0,68*,100*,46,100*
COc1ccccc1NC(=O)c1coc(=O)c(Br)c1,1,?,1,-32,-122,10,.,.,.,.
Cc1cc(C(=O)OCC(=O)Nc2ccc(S(=O)(=O)N3CCOCC3)cc2)c(C)o1,-91*,?,-1,-1,-2,-1,-5,98*,24,98*
